From ChEMBL document CHEMBL3232790, “Identification of a new series of amides as non-covalent proteasome inhibitors” (Eur J Med Chem, 2014)
The source made the active and inactive calls. The rule behind the calls is not given here.

Experiments:
[1] = target: T1, Proteasome Macropain subunit MB1 (Homo sapiens) (UniProt P28074); test: Inhibition of chymotrypsin-like activity of human 20S proteasome beta 5 subunit assessed as Suc-Leu-Leu-Val-Tyr-AMC substrate hydrolysis at 20 uM after 10 mins by fluorometric analysis
T1 sequence (whole entry): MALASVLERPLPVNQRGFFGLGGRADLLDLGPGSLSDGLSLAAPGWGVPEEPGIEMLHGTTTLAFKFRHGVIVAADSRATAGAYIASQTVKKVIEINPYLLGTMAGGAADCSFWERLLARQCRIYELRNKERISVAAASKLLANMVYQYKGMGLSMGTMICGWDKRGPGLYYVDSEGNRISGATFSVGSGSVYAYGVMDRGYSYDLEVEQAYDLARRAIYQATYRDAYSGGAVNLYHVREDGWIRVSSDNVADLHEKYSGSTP
Method in brief: (§1)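 Single-concentration preliminary screen of human 20S proteasome activity. An equivalent amount of DMSO served as negative control. AMC release read by fluorescence at 30 °C (ex 380/em 460 nm). Percent inhibition was recorded, and at least 40% inhibition triggered full Ki assays.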

NCI60 = test: Cytotoxicity against human NCI60 cells at 10^-5 M; format: functional, cell-based
[2] = target: Chymotrypsinogen A (Bos taurus) (UniProt P00766); test: (§2) Inhibition of bovine pancreatic alpha-chymotrypsin activity assessed as Suc-Leu-Leu-Val-Tyr-AMC substrate hydrolysis after 10 mins
Method in brief: (§3)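 Bovine pancreatic α-chymotrypsin in 50 mM Tris pH 8.0 with 100 mM NaCl, 5 mM EDTA and 7.5% DMSO. Suc-Leu-Leu-Val-Tyr-AMC at 75 (final) as substrate. AMC release was followed over 10 min.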

[3] = target: Cathepsin B (Homo sapiens) (UniProt P07858); test: Inhibition of cathepsin B (unknown origin) assessed as Cbz-Phe-Arg-AMC substrate hydrolysis
[4] = target: T2, Proteasome Macropain subunit MB1 (Homo sapiens, UniProt P28074); test: Inhibition of chymotrypsin-like activity of human 20S proteasome beta 5 subunit assessed as Suc-Leu-Leu-Val-Tyr-AMC substrate hydrolysis after 10 mins by fluorometric analysis
T2 sequence (P28074 whole entry): T1 sequence (whole entry)
Method in brief: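 Human 20S proteasome at 0.004 mg mL-1 final, incubated at 30 °C with varied inhibitor concentrations. Buffer: 50 mM Tris pH 7.5, 10 mM NaCl, 25 mM KCl, 1 mM MgCl2, 0.03% SDS, 5% DMSO. Ki from progress-curve slopes fitted to a 4-parameter IC50 equation, Ki = IC50/(1+[S]/Km), Km measured separately. Mean of three.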

[5] = target: T3, Proteasome component C5 (Homo sapiens) (UniProt P20618); test: Inhibition of caspase-like activity of human 20S proteasome beta 1 subunit assessed as Cbz-Leu-Leu-Glu-AMC substrate hydrolysis at 20 uM after 10 mins by fluorometric analysis; method in brief: as §1
T3 sequence (whole entry): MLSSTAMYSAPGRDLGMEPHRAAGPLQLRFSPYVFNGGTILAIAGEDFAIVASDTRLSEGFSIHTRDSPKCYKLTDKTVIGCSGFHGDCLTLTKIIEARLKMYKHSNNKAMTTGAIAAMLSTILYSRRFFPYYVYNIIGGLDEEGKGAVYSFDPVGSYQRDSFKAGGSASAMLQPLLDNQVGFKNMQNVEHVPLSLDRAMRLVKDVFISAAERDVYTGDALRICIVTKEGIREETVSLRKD

Chymotrypsinogen A = Chymotrypsinogen A (Bos taurus, UniProt P00766); test: as §2; method in brief: as §3

Compound | inhibition [1] [%] | Activity (NCI60) | inhibition [2] | inhibition [3] | Ki [4] [µM] | inhibition [5] [%] | Ki (Chymotrypsinogen A) [µM]
CCN(CC)c1ccn(CC(=O)N[C@@H](CC(C)C)B(O)O)c(=O)c1 | 100 |  |  |  |  |  | 
COc1ccc(NC(=O)Cn2ccccc2=O)cc1 | 32 | inactive | inactive | inactive |  |  | 
O=C(Cn1ccccc1=O)NC12CC3CC(CC(C3)C1)C2 | 86 | inactive | inactive | inactive | 7.55 | > 50 | 
O=C(Cn1ccccc1=O)NCc1ccccc1 | 15 | inactive | inactive | inactive |  |  | 
CC(C)CCNC(=O)Cn1cc(Br)c2ncccc2c1=O | 56 | inactive | inactive | inactive | 0.56 |  | 
CC(C)CCNC(=O)Cn1ccc(Nc2ccccc2)cc1=O | 87 | inactive | inactive | inactive | 0.33 |  | 
CCN(CC)c1ccn(CC(=O)NCCC(C)C)c(=O)c1 | 28 | inactive | inactive | inactive |  |  | 
CC(C)CCNC(=O)Cn1ccc2c(c1=O)CCCN2 | 45 | inactive | inactive | inactive | 10.1 |  | 
CC(C)C[C@H](NC(=O)Cn1ccc(Nc2ccccc2)cc1=O)B(O)O | 97 |  |  |  |  |  | 
CC(C)C[C@H](NC(=O)Cn1cc(Br)c2ncccc2c1=O)B(O)O | 100 |  |  |  |  |  | 
O=C(Cn1ccc(Nc2ccccc2)cc1=O)Nc1ccccc1C(=O)c1ccccc1 | 67 | inactive |  | inactive | 8.03 |  | 6.65
O=C(Cn1ccc(Nc2ccccc2)cc1=O)NCc1ccccc1 | 16 | inactive | inactive | inactive |  |  | 
O=C(Cn1ccccc1=O)Nc1ccccc1C(=O)c1ccccc1 | 21 | inactive | inactive | inactive |  |  | 
CC(C)CCNC(=O)Cn1ccc(N2CCCCC2)cc1=O | 27 | inactive | inactive | inactive |  |  | 
CC(C)C[C@H](NC(=O)[C@H](C)n1ccc2ncccc2c1=O)B(O)O | 100 |  |  |  |  |  | 
O=C(Cn1ccccc1=O)Nc1ccccc1 | 23 | inactive | inactive | inactive |  |  | 
CC(C)CCNC(=O)Cn1ccc2c(c1=O)CCCN2C | 7 | inactive | inactive | inactive |  |  | 
CC(C)C[C@H](NC(=O)Cn1ccc2ncccc2c1=O)B(O)O | 100 |  |  |  |  |  | 
O=C(Cn1ccc(Nc2ccccc2)cc1=O)NC12CC3CC(CC(C3)C1)C2 | 13 | inactive | inactive | inactive |  |  | 
CC(C)C[C@H](NC(=O)[C@H](Cc1ccccc1)NC(=O)c1cnccn1)B(O)O | 100 | inactive | inactive | inactive |  |  | 
CC(C)CCNC(=O)[C@H](C)n1ccc2ncccc2c1=O | 35 | inactive | inactive | inactive |  |  | 
CC(C)CCNC(=O)Cn1ccc(N2CCOCC2)cc1=O | 42 | inactive | inactive | inactive | 7.67 |  | 
CC(C)CCNC(=O)Cn1ccc2ncccc2c1=O | 10 | inactive | inactive | inactive |  |  | 
CC(C)C[C@H](NC(=O)Cn1ccc2c(c1=O)CCCN2C)B(O)O | 84 |  |  |  |  |  | 
O=C(Cn1ccc(Nc2ccccc2)cc1=O)Nc1ccccc1 | 9 | inactive | inactive | inactive |  |  | 
COc1ccc(NC(=O)Cn2ccc(Nc3ccccc3)cc2=O)cc1 | 72 | inactive | inactive | inactive | 1.48 | > 50 | 
